Screening results as filed in PubChem BioAssay.
A selection follows.
PGC1a acetyl up – compounds raising PGC1a acetylation signal, primary screen, PGC1a modulator project, cell-based, U2OS, AlphaScreen, signal-increasing mode; 350,000 tested, 0.21% active; overnight; activation, % at 15.6 µM;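 active = every replicate reaching activation of at least 50%, whatever the mean replicate activation; inconclusive = replicates that disagree or another doubt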;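 note: hits raise the AlphaScreen acetylation signal above neutral controls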
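System – flag-PGC1a/GCN5 U2OS cells · Quantity – 7000 U2OS cells per well · Signal – AlphaScreen proximity luminescence, anti-acetyl-lysine antibody · Schedule – overnight compound treatment, 37 °C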
Hep G6PC suppr – suppressors of forskolin-stimulated G6PC mRNA, dose response, PGC-1a acetylation activator project, cell-based, hepatocytes, RT-qPCR, cherry-picked samples. 240 tested, under 10 active. AID 743463, 2014. G6PC suppression (normalized activity, % of positive control; higher = more suppression), % at 26 µM. shares compounds with PGC1a acetyl up. primary mouse hepatocytes;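 active = dose curves showing G6PC suppression whose half-maximal dose is at most twice the top valid dose; inconclusive = flat curves with moderate negative activity, or unreliable fits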;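 note: G6PC expression relative to GAPDH housekeeping gene as delta delta Ct; 0% = median of neutral control wells and 100% = median of positive control wells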
PCK1 hep suppr – suppression of PCK1 mRNA in primary hepatocytes, dose response, PGC-1a acetylation activator project, cell-based, primary mouse hepatocytes, RT-qPCR, cherry-pick; forskolin-stimulated; PCK1 expression decrease, unspecified at 26 µM; shares compounds with PGC1a acetyl up; 230 tested, under 10 active;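 active = compounds lowering PCK1 expression whose fitted half-maximal concentration is at most twice the top tested dose; inconclusive = flat fit with moderate opposite-direction effect, or poor fit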;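 note: values are delta delta Ct of PCK1 relative to GAPDH; higher delta delta Ct means lower PCK1 expression so positive values indicate hits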
Hep PGC-1a down – suppression of PGC-1a mRNA in primary hepatocytes, dose response, PGC-1a acetylation activator project, cell-based, primary mouse hepatocytes, RT-qPCR, cherry-pick | shares compounds with PGC1a acetyl up | PGC-1a mRNA qPCR, forskolin; top dose 26 µM | max activity (PGC-1a expression decrease), % | 240 tested, under 10 active | AID 743467, 2014;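 active = compound lowering PGC-1a expression with fitted half-maximal concentration at most twice its top tested dose; inconclusive = flat curve with moderate opposite-direction effect, or poor fit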;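 note: 0% = neutral control wells median and 100% = positive control wells median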
Numbers without * were called inactive; i = inactive; ? = inconclusive; . = no result shown; [ ] = remark or other dose.

SMILES	PGC1a acetyl up	Hep G6PC suppr	PCK1 hep suppr	Hep PGC-1a down
O=C(C(Cc1ccccc1)n1cccc1)N1CCN(c2ccccc2)CC1 (stereo unspecified)	?	-81.0	-4.9	29.0
COc1ccc(-c2cnc3c(c2)C(=O)N([C@H](C)CO)C[C@H](C)[C@H](CN(C)S(=O)(=O)c2cccs2)O3)cc1	-49.8	.	.	.
COc1ccc(CCNC(=O)c2cc(-c3ccco3)on2)cc1OC	87.4*	-12.0	-7.11	?
Cn1c(CO)cnc1SCC(=O)c1ccc(Cl)cc1	-43.1	.	.	.
CN(Cc1ccccc1)C(=O)c1ccc2c(c1)NC(=O)C(N1CCOCC1)S2 (stereo unspecified)	-48.8	.	.	.
CN1CCN(CCP(=O)(c2ccccc2)c2ccccc2)CC1	-40.8	.	.	.
COc1ccc(C(=O)C(CN2CCOCC2)c2ccccc2)cc1F (stereo unspecified)	-114.0	.	.	.
CC(=O)c1ccc(NC(=O)N2CCc3ccccc3C2)cc1	269.0*	45.0	-13	44.9
O=C(C[C@H]1CC[C@@H](NS(=O)(=O)c2ccc(F)cc2)[C@H](CO)O1)N1CCN(c2ccccc2)CC1	-49.7	.	.	.
Cc1ccc(NC(=O)c2c(C(F)(F)F)nn(C)c2SCc2ccc(Cl)cc2)cc1C	?	13.6[8 µM]	249	139.2
C#CCN1[C@H](/C=C/C2CC2)[C@H](Cc2ccccc2)OC(=O)[C@@H]1[C@@H]1N[C@@H](C(=O)OC)C(C)(C)S1	-46.1	.	.	.
C[C@@H]1CN([C@@H](C)CO)C(=O)c2c(c3ccccc3n2C)-c2ccccc2CO[C@@H]1CN(C)C(=O)c1ccccc1	76.3*	22.3[23.5 µM]	44.2[23.5 µM]	169.2
Cc1cc(C)cc(C(=O)Nc2ccc3[nH]c(=O)[nH]c3c2)c1	-47.6	.	.	.
C=C1CCN(c2ccc(C(=O)NCc3ccccc3)cc2[N+](=O)[O-])CC1	-43.9	.	.	.
COc1cc(CN2CCCC(CO)(Cc3cccc(Cl)c3)C2)cc2c1OCO2 (stereo unspecified)	-44.5	-15.8[8 µM]	165	85.6
C[C@H]1CN([C@@H](C)CO)C(=O)CCCn2nncc2CO[C@@H]1CN(C)C(=O)Nc1ccccc1	-49.5	.	.	.
C[C@H]1CN([C@@H](C)CO)C(=O)c2cc(-c3cncnc3)cnc2O[C@@H]1CN(C)C(=O)c1cccc(F)c1	-51.2	.	.	.
NC(=O)c1sc2nc3c(c(-c4cccs4)c2c1N)CCCCC3	-43.6	.	.	.
CCOC(=O)C(C)n1cnc2c(nnn2-c2ccc(C)cc2)c1=O (stereo unspecified)	-66.7	51.8	-30.5[8 µM]	?
Cc1c(Cl)c([N+](=O)[O-])nn1CC(=O)NCc1cccnc1	-41.8	.	.	.
COc1ccc(S(=O)(=O)N(C)C[C@@H]2Oc3ncc(-c4ccccc4)cc3C(=O)N([C@H](C)CO)C[C@@H]2C)cc1	-46.6	.	.	.
CC(/C=N/NC(=O)c1cc(-c2ccc(Cl)cc2)nc2ccccc12)=C\c1ccco1	-52.7	.	.	.
COc1ccc2c3c(n(C)c2c1)[C@H](CO)NCC31CCN(Cc2cc(-c3ccccc3)on2)CC1	-68.9	.	.	.
OC(CN1c2ccccc2Sc2ccccc21)Cn1nnc2ccccc21 (stereo unspecified)	75.8*	.	44.3	14.8
CCCNC(=O)N(C)C[C@H]1Oc2cc(C#CC(C)C)ccc2S(=O)(=O)N([C@@H](C)CO)C[C@H]1C	-51.4	.	.	.
SMILES	PGC1a acetyl up	Hep G6PC suppr	PCK1 hep suppr	Hep PGC-1a down
COc1ccc(NC(=O)Nc2ccc3c(c2)C(=O)N([C@H](C)CO)C[C@H](C)[C@@H](CN(C)S(=O)(=O)c2ccc(Cl)cc2)O3)cc1	-40.4	.	.	.
Cc1ccc(-c2csnn2)cc1	-50.6	.	.	.
CCOC(=O)/C(C#N)=N/Nc1ccc(S(=O)(=O)Nc2cc(OC)nc(OC)n2)cc1	-51.7	.	.	.
COC(=O)c1cc(S(=O)(=O)N2CCN(c3ccc(C(C)=O)cc3)CC2)c[nH]1	?	-40.4	-54.4	-28.3
O=C(NCc1ccccc1)N1CCC(n2cnc3cc(F)ccc32)CC1	137.6*	.	1.3	43.1
O=C(Cc1ccc(Cl)cc1)Nc1ncccn1	-44.7	.	.	.
Cc1cccc(NC(=O)CNC(=O)Cn2ncc(Cl)c(Cl)c2=O)c1C	-50.9	.	.	.
CO[C@H]1CN(C)C(=O)c2cc(NC(=O)c3ccccc3F)ccc2OC[C@@H](C)N(C(C)=O)C[C@@H]1C	-130.3	.	.	.
CCN(CC)CC(=O)N1c2ccccc2CCc2ccc(NC(=O)c3cc(OC)c(OC)c(OC)c3)cc21	-41.2	i	?	131.2
O=C(Cc1ccc(Cl)cc1)c1c[nH]c(C(=O)NCc2cccnc2)c1	64.6*	127.0	233	51.6
CC(C)(C)NS(=O)(=O)c1ccc(-c2csnn2)s1	-60.6	.	.	.
C[C@@H]1CN([C@@H](C)CO)C(=O)c2c(c3ccccc3n2C)-c2ccccc2CO[C@@H]1CN(C)C(=O)c1ccc(F)cc1	117.0*	35.0	151	207.0
O=C(c1ccc(F)cc1)C(CN1CCOCC1)c1ccccc1 (stereo unspecified)	-60.1	.	.	.
COc1ccc(/C=N/Nc2nncn2N)cc1Br	-68.6	.	.	.
CC(C)(C)c1ccc(C(=O)c2c[nH]c(C(=O)NCc3cccnc3)c2)cc1	257.1*	-28.4	.	?
COCC(=O)Nc1ccc2c(c1)OC[C@@H](C)N(C(=O)c1ccccn1)C[C@@H](C)[C@@H](OC)CN(C)C2=O	-49.2	.	.	.
CCN(CC)c1ccc(C(=C2C=CC(=[N+](CC)CC)C=C2)c2ccc(N(CC)CC)cc2)cc1	-83.4	.	.	.
Cc1ccc(S(=O)(=O)Nc2ccccc2C(=O)NCc2cccnc2)cc1	-91.4	.	.	.
Cc1ccc(Nc2nnc(C)c3ccccc23)c(C)c1	?	-19.7	-28.7	88.4
CCOc1ccnc(OCC)c1Br	-44.5	.	.	.
CC(C)(CO)CNc1ccn2nccc2n1	-43.4	.	.	.
O=C(NCc1cccnc1)c1ccc(NC(=O)c2ccc(Br)cc2)cc1	84.2*	368.4	254	116.9
CC(C)[C@H](C)NC(=O)N(C)C[C@H]1OCc2ccccc2-c2c(n(C)c3ccccc23)C(=O)N([C@H](C)CO)C[C@H]1C	59.2*	3.1	5.55	59.4
CCC(CC)C(=O)c1c[nH]c(C(=O)NCc2ccccc2)c1	?	-46.5	-8.76	37.0
CCC(C)NCCOCCOc1ccc(C)cc1OC (stereo unspecified)	-49.5	.	.	.
SMILES	PGC1a acetyl up	Hep G6PC suppr	PCK1 hep suppr	Hep PGC-1a down
COc1cccc(NC(=O)CN(C)C(=O)CNC(=O)c2ccccc2F)c1	-44.8	.	.	.
O=C1C=CCCN1C(=O)/C=C/c1cccc(C(F)(F)F)c1	-78.4	.	.	.
O=C(Nc1ccc2c(c1)OCO2)C1CCN(c2ccc(S(=O)(=O)N3CCOCC3)cc2)CC1	-47.9	-45.3	0.278	40.9
COc1ccc(S(=O)(=O)N[C@@H]2CC[C@H](CCNC(=O)c3ccccc3F)O[C@H]2CO)cc1	-42.9	.	.	.
C[C@@H]1CN([C@@H](C)CO)C(=O)c2c(c3ccccc3n2C)-c2ccccc2CO[C@@H]1CN(C)C(=O)Nc1ccc2c(c1)OCO2	81.0*	-2.9[23.5 µM]	25.5[23.5 µM]	34.2
C[C@@H]1CN([C@H](C)CO)C(=O)c2c(c3ccccc3n2C)-c2ccccc2CO[C@@H]1CN(C)C(=O)c1ccccc1	57.7*	73.4	?	?
C[C@@H]1CN([C@H](C)CO)C(=O)c2cccc(NC(=O)c3nc4ccccc4s3)c2O[C@@H]1CN(C)C(=O)Nc1ccc(F)cc1	-45.9	.	.	.
CO[C@H]1CN(C)C(=O)c2ccc(NS(=O)(=O)c3ccccc3)cc2OC[C@@H](C)N(C(=O)NC(C)C)C[C@@H]1C	-51.7	.	.	.
O=C(c1ccc(F)cc1)N1CC(=O)N2[C@H](CO)[C@@H](c3ccc(C#CCC4CCCC4)cc3)[C@@H]2C1	-48.8	.	.	.
COc1cc(/C=C/c2cccc[n+]2C)ccc1OCC(=O)Nc1ccccc1	-42.4	.	.	.
C[C@H]1CN([C@@H](C)CO)C(=O)c2cccc(NC(=O)Nc3ccc(C(F)(F)F)cc3)c2O[C@H]1CN(C)C(=O)Nc1cccc2ccccc12	-47.1	.	.	.
OCC1(Cc2ccc(F)cc2F)CCCN(Cc2ccc(Cl)cc2)C1 (stereo unspecified)	-46.1	.	.	.
COc1ccc(C)cc1NC(=O)C1CCCN(S(=O)(=O)c2cccs2)C1 (stereo unspecified)	-43.7	.	.	.
